Source: ChEMBL document CHEMBL1649410, “Discovery of 7-N-piperazinylthiazolo[5,4-d]pyrimidine analogues as a novel class of immunosuppressive agents with in vivo biological activity” (J Med Chem, 2011)
pIC50: −log10 of the molar value.

What follows are compounds tested on Mus musculus (assay: Toxicity in BALB/c mouse during cardiac allograft from C57BL/6 mouse at 40 mg/kg, po treatment started from day of transplantation for 30 days). Conditions: in vivo, 720 h.
Format: organism-based
Parameters: dose 40 mg/kg, route oral
Procedure, shortened: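 Female mice aged 8-10 weeks, 20-25 g: C57BL/6 (H-2^b) donors, Balb/c (H-2^d) recipients. Recipients randomized to groups. Dosing 40 (mg/kg)/day by daily gavage. Vehicle 30% 2-hydroxypropyl-β-cyclodextrin given alone to controls (n = 6). […] Graft survival recorded in days. Student t test against vehicle group.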

Row | SMILES | Activity
1 | Nc1nc(N2CCN(C(=O)COc3ccc(Cl)cc3)CC2)c2nc(-c3cccnc3)sc2n1 | Non-toxic

What follows are compounds tested on Lymphocyte (assay: Immunosuppressive activity in peripheral blood lymphocytes isolated from two individuals assessed as proliferation using [methyl-3H]thymidine by mixed lymphocyte reaction assay). Conditions: Homo sapiens.
Format: functional, cell-based
Procedure, shortened: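 Human PBMCs from heparinized blood of healthy donors, isolated over Lymphoprep, 1.6 × 10⁶ cells/mL in RPMI-1640 with 10% heat-inactivated FCS. Stimulators: RPMI1788 cells given 30 μg/mL mitomycin C, 20 min, 37 °C, washed, 0.6 × 10⁶ cells/mL. Cells mixed with diluted compound, 5 days at 37 °C in 5% CO₂. 1 μCi (methyl-³H)thymidine added for last 18 h; harvested, cpm counted. IC₅₀ from two independent experiments (mean).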

Row | SMILES | pIC50
2 | Nc1nc(N2CCN(C(=O)COc3ccc(Cl)cc3)CC2)c2sc(-c3ccc(F)cc3)nc2n1 | < 5.00
3 | Nc1nc(N2CCNCC2)c2nc(-c3ccc(F)cc3)sc2n1 | 5.37
4 | Nc1nc(N2CCN(C(=O)COc3ccc(Cl)cc3)CC2)c2nc(-c3ccc(F)cc3)sc2n1 | 6.31
5 | CC(C)(Oc1ccc(Cl)cc1)C(=O)N1CCN(c2nc(N)nc3sc(-c4ccc(F)cc4)nc23)CC1 | < 5.00
6 | Cc1ccc(NC(=O)N2CCN(c3nc(N)nc4sc(-c5ccc(F)cc5)nc34)CC2)cc1 | 6.15
7 | Cc1cccc(NC(=O)N2CCN(c3nc(N)nc4sc(-c5ccc(F)cc5)nc34)CC2)c1 | 6.52
8 | Nc1nc(N2CCN(S(=O)(=O)c3ccccc3)CC2)c2nc(-c3ccc(F)cc3)sc2n1 | < 5.00
9 | Nc1nc(N2CCN(C(=O)OCc3ccccc3)CC2)c2nc(-c3ccc(F)cc3)sc2n1 | 5.31
10 | CCCCCN1CCN(c2nc(N)nc3sc(-c4ccc(F)cc4)nc23)CC1 | < 5.00
11 | Nc1nc(N2CCN(Cc3ccccc3)CC2)c2nc(-c3ccc(F)cc3)sc2n1 | < 5.00
12 | Cc1cccc(N2CCN(c3nc(N)nc4sc(-c5ccc(F)cc5)nc34)CC2)c1 | < 5.00
13 | Nc1nc(N2CCN(C(=O)COc3ccc(Cl)cc3)CC2)c2nc(-c3ccc(F)cc3)oc2n1 | 5.52
14 | Nc1nc(N2CCN(C(=O)COc3ccc(Cl)cc3)CC2)c2nc(-c3ccc(F)cc3)[nH]c2n1 | 6.10
15 | Nc1nc(N2CCN(C(=O)COc3ccc(Cl)cc3)CC2)c2cc(-c3ccc(F)cc3)sc2n1 | 6.15
16 | Nc1nc(N2CCN(C(=O)COc3ccc(Cl)cc3)CC2)c2nc(Cc3ccc(F)cc3)sc2n1 | 6.15
17 | CC(c1ccc(F)cc1)c1nc2c(N3CCN(C(=O)COc4ccc(Cl)cc4)CC3)nc(N)nc2s1 (centres undefined) | 5.36

Row | SMILES | pIC50
18 | Nc1nc(N2CCN(C(=O)COc3ccc(Cl)cc3)CC2)c2nc(CCc3ccc(F)cc3)sc2n1 | 5.36
19 | Nc1nc(N2CCN(C(=O)COc3ccc(Cl)cc3)CC2)c2nc(CCOc3ccc(F)cc3)sc2n1 | 5.45
20 | Nc1nc(N2CCN(C(=O)COc3ccc(Cl)cc3)CC2)c2nc(CCCCc3ccc(F)cc3)sc2n1 | 6.04
21 | CCCCCc1nc2c(N3CCN(C(=O)COc4ccc(Cl)cc4)CC3)nc(N)nc2s1 | 6.16
22 | Cc1ccc(-c2nc3c(N4CCN(C(=O)COc5ccc(Cl)cc5)CC4)nc(N)nc3s2)cc1 | 6.46
23 | Nc1nc(N2CCN(C(=O)COc3ccc(Cl)cc3)CC2)c2nc(-c3ccc(Cl)cc3)sc2n1 | 6.57
24 | Nc1nc(N2CCN(C(=O)COc3ccc(Cl)cc3)CC2)c2nc(-c3ccncc3)sc2n1 | 7.40
25 | Nc1nc(N2CCN(C(=O)COc3ccc(Cl)cc3)CC2)c2nc(-c3cccnc3)sc2n1 | 7.30
26 | Nc1nc(N2CCN(C(=O)COc3ccc(Cl)cc3)CC2)c2nc(-c3ccccn3)sc2n1 | 6.64
27 | Nc1nc(N2CCN(C(=O)COc3ccccc3)CC2)c2nc(-c3ccc(F)cc3)sc2n1 | 7.05
28 | Nc1nc(N2CCN(C(=O)COc3ccc(F)cc3)CC2)c2nc(-c3ccc(F)cc3)sc2n1 | 7.15
29 | Nc1nc(N2CCN(C(=O)COc3ccc(Br)cc3)CC2)c2nc(-c3ccc(F)cc3)sc2n1 | 6.42
30 | COc1ccc(OCC(=O)N2CCN(c3nc(N)nc4sc(-c5ccc(F)cc5)nc34)CC2)cc1 | 7.40
31 | Nc1nc(N2CCN(C(=O)COc3ccc(F)cc3)CC2)c2nc(-c3cccnc3)sc2n1 | 7.92
32 | COc1ccc(OCC(=O)N2CCN(c3nc(N)nc4sc(-c5cccnc5)nc34)CC2)cc1 | 7.92

What follows are compounds tested on Mus musculus (assay: Suppression of cardiac allograft rejection of C57BL/6 mouse to BALB/c mouse assessed as surviving days at 40 mg/kg, po treatment started from day of transplantation for 30 days by immunosuppressive assay). Conditions: not given.
Format: functional
Procedure, shortened: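 Female mice aged 8-10 weeks and weighing 20-25 g. Donors were inbred C57BL/6 (H-2b) and recipients Balb/c (H-2d). Animals were randomly allocated and dosed by daily gavage in 30% 2-hydroxypropyl-β-cyclodextrin. […] Each graft was scored as surviving days, compared with vehicle by Student t test.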

Row | SMILES | Survival [days]
33 | Nc1nc(N2CCN(C(=O)COc3ccc(Cl)cc3)CC2)c2nc(-c3cccnc3)sc2n1 | >17
34 | C/C=C/C[C@@H](C)[C@@H](O)[C@H]1C(=O)N[C@@H](CC)C(=O)N(C)CC(=O)N(C)[C@@H](CC(C)C)C(=O)N[C@@H](C(C)C)C(=O)N(C)[C@@H](CC(C)C)C(=O)N[C@@H](C)C(=O)N[C@H](C)C(=O)N(C)[C@@H](CC(C)C)C(=O)N(C)[C@@H](CC(C)C)C(=O)N(C)[C@@H](C(C)C)C(=O)N1C [CYCLOSPORINE] | >30
